In ChEMBL document CHEMBL1240426, “Synthesis and biological evaluation of novel hybrid chalcone derivatives as vasorelaxant agents” (Eur J Med Chem, 2010):

Tests used:
[1] = test system: Aorta; test: Vasodilatory activity in Sprague-Dawley rat aortic rings with endothelium assessed as inhibition of phenylephrine-induced vasoconstriction relative to phenylephrine; assay type: functional
Procedure, shortened: (§1)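 Endothelium-intact aortic rings from male Sprague-Dawley rats (4–6 months, ~250 g) were equilibrated for ≥1 h and then contracted isometrically with phenylephrine. Once tone stabilized (~20 min), compound was added cumulatively at 15–20 min intervals until relaxation reached steady state, with vehicle-only tissues run in parallel. Emax was taken as % of the PE contraction, and EC50 came from nonlinear regression of the concentration-response curve.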

[2] = test system: Aorta; test: Vasodilatory activity in Sprague-Dawley rat aortic rings with endothelium assessed as inhibition of phenylephrine-induced vasoconstriction; assay type: functional, tissue-based; procedure, shortened: as §1

Row | EC50 [2] [µM] | SMILES | Emax [1] [%] | Activity [2]
1 | 9.3 | COC(=O)C1=C(C)NC(C)=C(C(=O)OCCOc2cc(O)cc(O)c2C(=O)/C=C/c2ccc3c(c2)OCO3)C1c1cccc([N+](=O)[O-])c1 (configuration not stated) | 98.6 | Dose-dependent effect
2 | 12.1 | Cc1c(COc2cc(O)cc(O)c2C(=O)/C=C/c2ccc3c(c2)OCO3)no[n+]1[O-] | 95.7 | Dose-dependent effect
3 | 9.4 | Cc1c(COc2cc(O)c(C(=O)/C=C/c3ccc4c(c3)OCO4)c(OCCO[N+](=O)[O-])c2)no[n+]1[O-] | 96 | Dose-dependent effect
4 | 6.4 | COC(=O)C1=C(C)NC(C)=C(C(=O)OCCOc2cc(O)cc(O)c2C(=O)/C=C/c2cccc(Br)c2)C1c1cccc([N+](=O)[O-])c1 (configuration not stated) | 102 | Dose-dependent effect
5 | 13.4 | O=C(/C=C/c1ccc2c(c1)OCO2)c1c(O)cc(O)cc1OCCO[N+](=O)[O-] | 103 | Dose-dependent effect
6 | 2.9 | COC(=O)C1=C(C)NC(C)=C(C(=O)OCCOc2cc(O)cc(O)c2C(=O)/C=C/c2ccc(O)cc2)C1c1cccc([N+](=O)[O-])c1 (configuration not stated) | 104 | Dose-dependent effect
7 | 8.9 | Cc1no[n+]([O-])c1COc1cc(O)cc(O)c1C(=O)/C=C/c1ccc2c(c1)OCO2 | 100 | Dose-dependent effect
8 | 9.7 | COC(=O)C1=C(C)NC(C)=C(C(=O)OCCOc2cc(O)ccc2C(=O)/C=C/c2ccc3c(c2)OCO3)C1c1cccc([N+](=O)[O-])c1 (configuration not stated) | 103 | Dose-dependent effect

Row | SMILES | EC50 [2] [µM] | Emax [1] [%] | Activity [2]
9 | O=C(/C=C/c1ccc2c(c1)OCO2)c1c(OCCO[N+](=O)[O-])cc(OCCO[N+](=O)[O-])cc1OCCO[N+](=O)[O-] | 8.4 | 104 | Dose-dependent effect
